According to BindingDB's records for doi:10.1021/jm000269t (Amgen, 2000):

Biological target: T1, Neuropeptide Y receptor type 5 (Homo sapiens, UniProt Q15761)
T1 sequence (Q15761 whole entry): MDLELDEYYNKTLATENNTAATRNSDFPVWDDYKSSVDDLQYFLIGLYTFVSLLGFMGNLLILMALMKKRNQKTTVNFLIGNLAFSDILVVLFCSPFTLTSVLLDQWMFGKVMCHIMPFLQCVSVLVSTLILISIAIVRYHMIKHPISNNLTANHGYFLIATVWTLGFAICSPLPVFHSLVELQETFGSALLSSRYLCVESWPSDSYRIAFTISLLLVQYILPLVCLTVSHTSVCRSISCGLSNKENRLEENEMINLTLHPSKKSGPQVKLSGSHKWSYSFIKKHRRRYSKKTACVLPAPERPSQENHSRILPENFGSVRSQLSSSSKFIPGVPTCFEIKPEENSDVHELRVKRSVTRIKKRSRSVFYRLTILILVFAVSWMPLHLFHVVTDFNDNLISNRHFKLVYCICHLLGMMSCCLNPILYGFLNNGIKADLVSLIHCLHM
Test: Affinity for human neuropeptide Y receptor Y5, binding was evaluated in an in vitro radioligand [125I]PYY binding assay
Method in brief: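 HEK 293 cells expressing human Y5 receptor, harvested in PBS and homogenized in sucrose buffer; membranes washed by repeated 48000g spins and resuspended in MEM/Earle's assay buffer (25 mM HEPES, 0.1% BSA, STI, Pefabloc, pH 7.4). Membranes (200 µg tissue) incubated with compounds and 0.15 nM [125I]PYY, 2 h at 30 °C. Nonspecific binding defined with 1 µM PYY. Filtration read-out; IC50 by nonlinear regression, averaging at least two 6-point curves.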

Cc1ccc(-c2cc3nc(C)nc(N4CCCCC4)c3[nH]2)cc1 [2-Methyl-4-piperidin-1-yl-6-p-tolyl-5H-pyrrolo[3,2-d]pyrimidine]
IC50: 0.5 nM

Cc1nc(N2CCCCC2)c2[nH]c(-c3ccc(C)o3)cc2n1 [2-Methyl-6-(5-methyl-furan-2-yl)-4-piperidin-1-yl-5H-pyrrolo[3,2-d]pyrimidine]
IC50: 0.5 nM
